Rows were chosen to be rich in hits. Some 2.3% of all compounds tested hit in one or more screens of this group.
STAT3 act – increases IL-6 driven STAT3 reporter signal. AID 871. activation (% of control), % at 5.6 µM. U3A cells, IL-6 STAT3-luciferase reporter, luminescence; 100% = signal with IL-6 EC80 alone. actives 0.91% (n = 190,000);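 active = activation above the screen-wide mean of compound activation plus 3 SD, cut at about 130% in these data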;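 note: 0% = background luminescence of wells with medium and substrate only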
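system = STAT3-luciferase reporter U3A cells | reagent = IL-6 stimulus at 33 ng/mL final | timing = 1 h compound pre-exposure, 6 h IL-6 stimulation, 37 °C | measured by = luminescence | evaluation = % activation versus median of IL-6-stimulated wells | control set = IL-6-only wells as 100% reference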
STAT1 blocker – STAT1 signaling inhibition; NIH 3T3 STAT1-luciferase reporter, IFN-gamma, luminescence; inhibition, % at 5.5 µM; actives 0.35% (n = 200,000); AID 920;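 active = inhibition above a set limit, the mean inhibition across all tested compounds plus 3 SD, cut at about 34% in these data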;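 note: 0% = IFN-gamma with DMSO and 100% = IFN-gamma with 300 µM nifuroxazide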
PPC-1+TRAIL kill – kills PPC-1 cancer cells in the presence of TRAIL; PPC-1 cells + TRAIL, ATPLite viability luminescence; AID 1443; cell killing (% activity), % at 4 µM or 5 µM; actives 0.41% (n = 220,000);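 active = cell killing above 50% in the first pass at 4 µM, then a duplicate retest at 5 µM averaging 50% or more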;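 note: plate controls were cells with TRAIL plus DMSO for no effect and medium-only wells lacking cells for full effect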
STAT3 blocker – STAT3 signaling inhibition; U3A cells, IL-6 STAT3-luciferase reporter, luminescence; host cell line lacks STAT1; inhibition, % at 5.5 µM; actives 0.89% (n = 190,000); AID 862;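 active = inhibition above the mean inhibition across all screened compounds plus 3 SD, cut at about 44% in these data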;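 note: 0% = DMSO only wells and 100% = 100 µM nifuroxazide control wells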
C8 TRAIL sens – sensitizes caspase-8 expressing cells to TRAIL; NB7+C8 cells + TRAIL, ATPlite viability luminescence; inhibition (viability loss, TRAIL sensitization), % at 10 µM; actives 1% (n = 360,000);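 active = compounds causing at least 50% loss of cell viability in the single-dose screen, relative to plate controls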
HSP90 refold inh – inhibitors of HSP90 luciferase refolding in rabbit reticulocyte lysate; luciferase refolding luminescence, 3 h; inhibition, % at 5.6 µM; actives 0.91% (n = 290,000); AID 1789;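 active = inhibition above the screen-wide mean plus 3 SD, computed separately per campaign, cut at about 16% in these data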;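 note: 0% = DMSO wells and 100% = 60 µM geldanamycin wells; inhibitors lower the luminescence because luciferase stays unfolded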
PPC-1 tox – PPC-1 cell cytotoxicity | shares compounds with PPC-1+TRAIL kill | PPC-1 viability, ATPlite luminescence, overnight | cytotoxicity, % at 5 µM | actives 50% (n = 1,200);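 active = reconfirmed compounds whose average cytotoxicity reaches 50% or more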;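 note: 0% = DMSO-treated cells and 100% = wells holding medium but no cells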
Numbers without * were called inactive; . = no result given.

SMILES | STAT3 act | STAT1 blocker | PPC-1+TRAIL kill | STAT3 blocker | C8 TRAIL sens | HSP90 refold inh | PPC-1 tox
Cn1cc(C(=O)N/N=C/c2c(O)ccc3ccccc23)ccc1=O | 82 | 9 | 32 | 26 | 29 | -8 | 25
CCOC(=O)N1CCC(N2CCCC(C(=O)c3cc(F)ccc3OC)C2)CC1 (centres undefined) | 99 | -7 | 15 | 6 | -4 | 0 | .
CC(C)CNC(=O)c1nn(Cc2ccccc2)c(=O)c2ccccc12 | . | . | . | . | -9 | 1 | .
CCOC(=O)c1c(NC(=O)COc2ccccc2C#N)sc2c1CC(C)(C)NC2(C)C | . | . | . | . | 9 | -1 | .
CCOc1ccc(/C=N/N2C(C)CCCC2C)cc1 (centres undefined) | . | . | . | . | 1 | 3 | .
O=C(Nc1ccc2c(c1)OCCO2)c1ccc(Br)o1 | 77 | -28 | 52* | 29 | 61* | 6 | 51*
COc1ccc(-c2ccc(SCC(=O)Nc3nnc(C)s3)nn2)cc1 | 100 | -20 | 50* | 5 | 55* | -2 | 50*
CCNC(=S)N/N=C(\C)c1ccc(N2CCOCC2)cc1 | 88 | -8 | 6 | 18 | -1 | -4 | .
Cc1ccc(-c2cc(=O)c3cc(C)ccc3[nH]2)cc1 | 69 | -51 | 79* | 35 | 86* | 12 | 80*
CCN(CC)C(=O)CN(c1cc2c(cc1OC)oc1ccccc12)S(=O)(=O)c1ccccc1 | 105 | -10 | -8 | 1 | 0 | 3 | -19
CCOCCCNc1ncnc2c1[nH]c1ccccc12 | 80 | 30 | 19 | 27 | 21 | 1 | .
COCCNC(=O)/C(C#N)=C/c1cc(C)n(C2CCCCC2)c1C | 86 | -38 | 43 | 18 | 49 | 13 | .
COc1ccccc1NC(=O)NNC(=O)c1ccc2ccccc2c1 | . | . | . | . | -11 | -3 | .
O=C(OC1CCN(c2ncc(C(F)(F)F)cc2Cl)CC1)c1ccc(Cl)cc1 | 104 | -2 | 11 | 2 | 0 | -1 | .
O=C(Nc1ccc2c(c1)OCCO2)c1ccc(Cl)c([N+](=O)[O-])c1 | 92 | -5 | 20 | 7 | 34 | 1 | .
Cc1cccc(NC(=O)C2CCN(S(=O)(=O)c3cccc4nsnc34)CC2)c1 | 103 | 4 | . | 6 | 7 | -3 | .
O=C(N/N=C\c1ccc([N+](=O)[O-])o1)C1COc2ccccc2O1 (centres undefined) | 68 | 0 | 8 | 41 | 24 | -1 | .
O=C(c1cccc(Br)c1)N1CCN(C(=O)N2CCCCC2)CC1 | 101 | 11 | 7 | 2 | -6 | -3 | .
CN1OC[C@@H]2CN(C(=O)CCc3ccccc3)[C@H](c3cccc(-c4ccc(C#N)cc4)c3)C[C@@H]21 | . | . | . | . | -2 | . | .
Cc1ccccc1OCc1nnc(SCC(=O)Nc2ccc3nc(SCC(=O)NC(C)(C)C)sc3c2)n1C | 82 | -1 | -15 | 22 | 18 | 0 | -13
COCn1c(-c2ccc(OC)cc2)nc2ccccc21 | 97 | -34 | 34 | 6 | 45 | 2 | 42
CCN(CC)CCn1c2c(c(SCC(=O)Nc3nc4ccccc4s3)nc1=O)CCC2 | . | . | . | . | 2 | . | .
O=C(N/N=C/c1cc(Br)c(O)c(Br)c1O)c1cccnc1 | . | . | . | . | 18 | 1 | .
CN(CCCCCCN(C)Cc1ccccc1O)Cc1ccccc1O | . | . | . | . | 6 | 0 | .
CCOc1ccccc1N1CCN(C(=O)C2c3ccccc3Oc3ccccc32)CC1 | 101 | -1 | 3 | 3 | 14 | 2 | -7
SMILES | STAT3 act | STAT1 blocker | PPC-1+TRAIL kill | STAT3 blocker | C8 TRAIL sens | HSP90 refold inh | PPC-1 tox
Cc1cc(=O)n2nc(N3CCCC(C(=O)N4CCN(c5ccccc5)CC4)C3)sc2n1 (centres undefined) | 87 | -6 | 1 | 20 | 8 | 4 | 31
CCOc1ccc(N2C(=O)CC(SCCN)C2=O)cc1 (centres undefined) | 98 | -20 | 11 | 9 | 14 | 4 | 11
Cc1ccc2c(c1)nnn2C1CCN(CC(=O)c2ccc(Cl)cc2)CC1 | 103 | -5 | -5 | -1 | 8 | -2 | .
O=C(N/N=C/c1c(Cl)[nH]c2ccccc12)c1ccc2c(c1)OCCO2 | . | . | 65* | . | 66* | 6 | 64*
Oc1ccc(N=Nc2ccc3c(c2)OCCO3)c(O)c1 | . | . | 65* | . | 72* | 14 | 66*
COC(=O)Cn1c(O)c(N=NC(=O)c2ccc3c(c2)OCO3)c2ccccc21 | 105 | 2 | 29 | -5 | 61* | 1 | 37
Cn1c(=O)c2cc(NC(=O)CCc3ccccc3)ccc2n1-c1ccccc1F | . | . | . | . | 23 | . | .
Cc1ccc2c(C(=O)CSc3ccccc3)c(C)[nH]c2c1 | 108 | -18 | 4 | -7 | -6 | -3 | .
Cc1ccnc(NC(=O)Nc2ccc3c(c2)OCO3)c1 | 67 | -50 | 36 | 42 | 55* | -2 | 41
COc1ccc(NC(=O)/C(C#N)=C\c2ccc(N3CCOCC3)o2)cc1 | 84 | -30 | 55* | 23 | 65* | 1 | 58*
COc1cc(/C=C(/C(=O)c2cccs2)c2nc3ccccc3[nH]2)ccc1O | 136* | 5 | 18 | -41 | 25 | 5 | 14
COc1ccc(-c2cc3ccc(OCC(C)=O)cc3oc2=O)cc1OC | . | . | . | . | 10 | 6 | .
C/C(=N\NC(=O)c1ccc2c(c1)OCCO2)c1ccccc1 | . | . | 65* | . | 48 | -2 | 64*
O=C(O)CCCCCN1C(=O)CCC1=O | 102 | 0 | 13 | 5 | 2 | 1 | .
COc1cc(NC(=O)c2cc3c(C)nc4ccccc4c3o2)cc(OC)c1OC | 85 | 2 | -10 | 24 | 15 | 0 | .
Cn1c(NC(=O)CCC2CCCCC2)cc(=O)n(C)c1=O | 104 | -53 | 7 | 4 | -7 | -2 | .
Cc1cc(C)c(S(=O)(=O)Nc2ncn[nH]2)c(C)c1 | . | . | . | . | -2 | -4 | .
O=C(c1ccccc1)N1CCCCC1 | . | . | . | . | -3 | . | .
COc1ccccc1N(Cc1ccccc1)S(=O)(=O)c1cccc(C(=O)Nc2ncccc2C)c1 | . | . | . | . | 12 | . | .
CCc1c(C)n2nc(C)cc2[nH]c1=O | 96 | 1 | 14 | 14 | -19 | 2 | 12
c1ccc2ncc(-n3ccnc3)cc2c1 | . | . | . | . | 6 | . | .
COc1ccc(-c2cc(C(=O)N3CCN(c4ccccn4)CC3)c3ccccc3n2)cc1 | 110 | -9 | 51* | -7 | 58* | -2 | 53*
CC(=O)N(C)C1=C(N2CCOCC2)C(=O)c2ccccc2C1=O | 108 | -2 | 24 | -5 | 90* | 4 | 27
Cc1cc(Cl)ccc1N=Cc1c(O)n(C)c(=O)n(C)c1=O | . | . | 4 | . | . | . | .

From PubChem
